Results from ChEMBL document CHEMBL4680221, “Discovery of pyrazole derivatives as cellular active inhibitors of histone lysine specific demethylase 5B (KDM5B/JARID1B)” (Eur J Med Chem, 2020).
One block for each compound: values may come before it. Active and inactive are the calls of the source. The calls are words filed in the database; no cut-off is given here.

Assays:
[1] = target: T1, Lysine-specific demethylase 5B (Homo sapiens, UniProt Q9UGL1); test: Inhibition of recombinant human N-terminal FLAG-tagged KDM5B expressed in Sf9 insect cells using biotin-H3K4me as substrate by ALPHA
In short: (§1)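 ALPHA demethylase assay. Recombinant KDM5B (4 nM) was preincubated with compound, then biotin-H3K4me3 peptide (64 nM) was added. Buffer: 10 μM α-KG, 100 μM ascorbate, 50 μM (NH4)2Fe(SO4)2, 50 mM HEPES pH 7.5, 0.01% Tween 20, 0.1% BSA. Read-out used streptavidin donor and H3K4me1-2 antibody acceptor beads. Data were normalized to blank control and IC50 fitted.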

[2] = target: T1, Lysine-specific demethylase 5B; test: Inhibition of recombinant human N-terminal FLAG-tagged KDM5B expressed in Sf9 insect cells at 10 uM using biotin-H3K4me as substrate by ALPHA relative to control; in short: as §1
[3] = test system: MKN-45; test: Antiproliferative activity against human MKN-45 cells assessed as reduction in cell proliferation measured after 6 days by MTS assay; format: functional, cell-based; conditions: MKN-45, 144 h
In short: (§2)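 MKN45 cells were seeded at 3×10^3 cells per well and treated for 4 or 6 days, as indicated. Proliferation was read by MTS assay and IC50 derived. Three independent experiments, mean ± SD.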

[4] = test system: MKN-45; test: Antimigratory activity in human MKN-45 cells at 20 uM measured up to 48 hrs by wound healing assay; format: functional, cell-based; conditions: time hrs <=48
In short: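 MKN45 cells were grown to confluence in 24 h, then scratched with a pipette tip and washed with PBS. Medium was changed to fresh medium with 2% FBS plus compound. The wound was photographed by microscope at 0, 6, 12, 24 and 48 h. Three independent experiments.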

[5] = test system: MKN-45; test: Antiproliferative activity against human MKN-45 cells assessed as reduction in cell proliferation measured after 4 days by MTS assay; format: functional, cell-based; conditions: MKN-45, 96 h; in short: as §2
[6] = test system: MKN-45; test: Antimigratory activity in human MKN-45 cells at 20 uM measured after 24 hrs by transwell assay; format: functional, cell-based
[7] = Cytotoxicity against human GES1 cells assessed as reduction in cell proliferation at 100 uM by MTS assay relative to control; format: cell-based; conditions: read-out: Activity
In short: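 Normal human gastric epithelial GES-1 cells, seeded at 3×10^3 cells per well and exposed to 100 μM. Antiproliferation rate was read by MTS assay.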

[8] = test system: MKN-45; test: Antiproliferative activity against human MKN-45 cells assessed as reduction in cell proliferation measured after 6 days by MTS assay relative to control; format: functional; parameters: scale not given: the % may be the effect or the level left; conditions: time 6 day; in short: as §2
[9] = target: T1, Lysine-specific demethylase 5B; test: Inhibition of KDM5B in human MKN-45 cells assessed as increase in H3K4me2 accumulation at 20 uM measured after 5 days by Western blot analysis; format: cell-based; conditions: time 5.0 day
In short: (§3)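 MKN45 cells were treated for 5 days and lysed in RIPA buffer. About 30 µg protein was run on 10% SDS-PAGE and transferred to 0.2 µm nitrocellulose, then blocked with 5% milk in PBS for 2 h. Blots were probed for histone methylation marks with histone 3 as loading control and detected by ECL.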

[10] = test system: MKN-45; test: Inhibition of KDM6 in human MKN-45 cells assessed as increase in H3K27me2 accumulation at 20 uM measured after 5 days by Western blot analysis; format: cell-based; conditions: time 5.0 day; in short: as §3
[11] = target: T1, Lysine-specific demethylase 5B; test: Inhibition of KDM5B in human MKN-45 cells assessed as increase in H3K4me3 accumulation at 20 uM measured after 5 days by Hoechst 33342 staining based immunofluorescence assay; format: cell-based; conditions: time 5.0 day
In short: (§4)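 MKN45 cells were seeded and left 24 h, then treated for 5 days. Cells were fixed in 4% paraformaldehyde, permeabilised with 0.1% Triton X-100 for 20 min and blocked with 5% BSA for 1 h. H3K4me2 or H3K4me3 primary antibody was applied at 4°C overnight, followed by Alexa Fluor 488 secondary and Hoechst 33342 (5 µg/mL) nuclear stain. Signal was quantified by high content imaging; three independent experiments.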

[12] = target: T1, Lysine-specific demethylase 5B; test: Inhibition of KDM5B in human MKN-45 cells assessed as increase in H3K4me2 accumulation at 20 uM measured after 5 days by Hoechst 33342 staining based immunofluorescence assay; format: cell-based; conditions: time 5.0 day; in short: as §4
[13] = target: T1, Lysine-specific demethylase 5B; test: Inhibition of KDM5B in human MKN-45 cells assessed as increase in H3K4me1 accumulation at 20 uM measured after 5 days by Western blot analysis; format: cell-based; conditions: time 5.0 day; in short: as §3
[14] = target: T1, Lysine-specific demethylase 5B; test: Inhibition of KDM5B in human MKN-45 cells assessed as increase in H3K4me3 accumulation at 20 uM measured after 5 days by Western blot analysis; format: cell-based; conditions: time 5.0 day; in short: as §3
[15] = test system: MKN-45; test: Antiproliferative activity against human MKN-45 cells assessed as reduction in cell proliferation measured after 4 days by MTS assay relative to control; format: functional; parameters: scale not given: the % may be the effect or the level left; conditions: time 4 day; in short: as §2
[16] = target: T1, Lysine-specific demethylase 5B; test: Inhibition of KDM5B in human MKN-45 cells assessed as protein stabilization at 0.5 to 30 uM measured after 1 hr by cellular thermal shift assay; format: cell-based; conditions: dose 0.5-30 µM
In short: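 MKN45 cells (5×10^5) were treated with compound or DMSO for 1 h, washed in PBS and resuspended in PBS with protease inhibitors. Cells were heated at 46 °C for 3 min, then freeze-thawed three times in liquid nitrogen. KDM5B in the supernatant was measured by western blot with GAPDH control. Repeated three times.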

[17] = test system: MKN-45; test: Inhibition of KDM4 in human MKN-45 cells assessed as increase in H3K9me2 accumulation at 20 uM measured after 5 days by Western blot analysis; format: cell-based; conditions: time 5.0 day; in short: as §3
[18] = test system: MKN-45; test: Inhibition of KDM4 in human MKN-45 cells assessed as increase in H3K9me3 accumulation at 20 uM measured after 5 days by Western blot analysis; format: cell-based; conditions: time 5.0 day; in short: as §3

T1 sequence (Q9UGL1 whole entry): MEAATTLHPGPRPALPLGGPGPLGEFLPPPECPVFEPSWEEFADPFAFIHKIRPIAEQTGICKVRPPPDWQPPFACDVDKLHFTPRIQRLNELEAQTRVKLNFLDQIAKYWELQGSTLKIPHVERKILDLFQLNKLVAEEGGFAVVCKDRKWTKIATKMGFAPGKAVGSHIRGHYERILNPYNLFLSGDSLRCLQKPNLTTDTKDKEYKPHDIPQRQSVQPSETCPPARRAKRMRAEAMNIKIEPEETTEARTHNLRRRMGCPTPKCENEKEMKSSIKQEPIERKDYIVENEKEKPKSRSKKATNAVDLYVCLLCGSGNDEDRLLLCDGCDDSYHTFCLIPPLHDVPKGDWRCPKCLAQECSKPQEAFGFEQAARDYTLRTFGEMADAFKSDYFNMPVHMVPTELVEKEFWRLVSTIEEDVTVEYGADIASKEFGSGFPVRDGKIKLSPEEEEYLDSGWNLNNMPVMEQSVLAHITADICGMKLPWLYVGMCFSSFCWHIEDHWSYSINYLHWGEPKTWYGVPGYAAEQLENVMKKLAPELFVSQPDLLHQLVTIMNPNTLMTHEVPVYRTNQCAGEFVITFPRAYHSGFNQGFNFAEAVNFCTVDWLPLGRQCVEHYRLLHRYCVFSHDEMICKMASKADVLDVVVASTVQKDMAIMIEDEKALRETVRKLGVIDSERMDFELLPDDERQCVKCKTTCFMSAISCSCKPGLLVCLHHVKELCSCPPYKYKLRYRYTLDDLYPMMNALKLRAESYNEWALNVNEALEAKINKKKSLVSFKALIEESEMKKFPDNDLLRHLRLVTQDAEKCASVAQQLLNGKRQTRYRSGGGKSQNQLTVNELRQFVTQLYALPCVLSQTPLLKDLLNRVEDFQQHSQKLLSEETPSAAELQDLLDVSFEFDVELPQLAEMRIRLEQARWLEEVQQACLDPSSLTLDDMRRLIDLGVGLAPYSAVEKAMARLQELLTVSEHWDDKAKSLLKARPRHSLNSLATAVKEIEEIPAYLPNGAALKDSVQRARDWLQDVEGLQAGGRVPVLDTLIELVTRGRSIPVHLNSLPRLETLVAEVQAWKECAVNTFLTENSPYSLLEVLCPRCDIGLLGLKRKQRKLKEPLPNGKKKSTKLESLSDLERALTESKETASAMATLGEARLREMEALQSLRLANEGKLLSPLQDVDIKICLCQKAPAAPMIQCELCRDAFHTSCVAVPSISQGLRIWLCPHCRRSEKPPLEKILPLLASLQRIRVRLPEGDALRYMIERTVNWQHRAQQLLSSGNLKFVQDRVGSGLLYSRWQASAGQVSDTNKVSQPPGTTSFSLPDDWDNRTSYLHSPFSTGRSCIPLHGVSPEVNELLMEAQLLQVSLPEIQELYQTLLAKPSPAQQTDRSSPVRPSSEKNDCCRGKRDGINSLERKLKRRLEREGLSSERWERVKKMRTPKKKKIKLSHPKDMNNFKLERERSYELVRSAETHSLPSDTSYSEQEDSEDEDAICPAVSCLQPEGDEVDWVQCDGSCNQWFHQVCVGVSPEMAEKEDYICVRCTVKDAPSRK

SMILES: Cc1cccc(-n2cc(C(=O)NCCN3CCOCC3)c(-c3ccccc3)n2)c1
IC50 [1]: > 10000 nM
inhibition [2]: 20.9%

SMILES: O=C(NCC1(N2CCOCC2)CCCCC1)c1cn(-c2ccccc2)nc1-c1ccccc1
IC50 [1]: > 10000 nM
inhibition [2]: -1.95%

SMILES: COc1ccc(-n2cc(C(=O)N3CCN(CCN4CCCC4)CC3)c(-c3ccccc3)n2)cc1
IC50 [1]: > 10000 nM
inhibition [2]: 17.2%

SMILES: Cc1ccc(-n2nc(-c3ccccc3)nc2C(=O)NCC(C)(C)N2CCOCC2)cc1
IC50 [1]: > 10000 nM
inhibition [2]: 28.9%

SMILES: Cc1ccccc1-c1nn(-c2ccccc2)cc1C(=O)NCCN1CCOCC1
IC50 [1]: > 10000 nM
inhibition [2]: 9.25%

SMILES: O=C(NCCN1CCOCC1)c1cn(-c2ccc(Cl)cc2)nc1-c1ccccc1
IC50 [1]: > 10000 nM
inhibition [2]: 8.69%

SMILES: CCc1ccc(-c2nn(-c3ccccc3)cc2C(=O)NCCN2CCOCC2)cc1
IC50 [1]: 1350 nM
inhibition [2]: 45.3%

SMILES: Cc1ccc(-n2cc(C(=O)NCCN3CCOCC3)c(-c3ccccc3)n2)cc1
IC50 [1]: 851 nM
inhibition [2]: 66.8%

SMILES: COc1ccc(-n2nc(-c3ccccc3)nc2C(=O)NCC(C)(C)N2CCOCC2)cc1
Activity [8]: 13.24%
IC50 [1]: > 10000 nM
inhibition [9]: inactive
inhibition [10]: inactive
inhibition [11]: inactive
inhibition [12]: inactive
Activity [4]: inactive
inhibition [13]: inactive
inhibition [14]: inactive
Activity [15]: 10.32%
inhibition [16]: inactive
inhibition [2]: 28%
inhibition [17]: inactive
Activity [6]: inactive
inhibition [18]: inactive

SMILES: Cc1n[nH]cc1C(=O)NCCN1CCOCC1
IC50 [1]: > 10000 nM
inhibition [2]: 21.5%

SMILES: Cc1cncc(C(=O)NCCN2CCOCC2)c1
IC50 [1]: > 10000 nM
inhibition [2]: 33.6%

SMILES: CC(C)N(CCNC(=O)c1cn(-c2ccccc2)nc1-c1ccccc1)C(C)C
IC50 [1]: 2240 nM
inhibition [2]: 67%

SMILES: CC(C)c1ccc(-n2cc(C(=O)NCCN3CCOCC3)c(-c3ccccc3)n2)cc1
IC50 [1]: > 10000 nM
inhibition [2]: 14.8%

SMILES: O=C(NCCN1CCOCC1)c1cncc(-c2ccccc2)c1
IC50 [1]: > 10000 nM
inhibition [2]: 42.5%

SMILES: Cc1ccccc1-n1cc(C(=O)NCCN2CCOCC2)c(-c2ccccc2)n1
IC50 [1]: > 10000 nM
inhibition [2]: -7.78%

SMILES: O=C(NCCN1CCOCC1)c1c[nH]nc1-c1ccccc1
IC50 [1]: 5390 nM
inhibition [2]: 75.7%

SMILES: CC(C)c1ccc(-c2nn(-c3ccccc3)cc2C(=O)NCCN2CCOCC2)cc1
IC50 [1]: > 10000 nM
inhibition [2]: -5.81%

SMILES: CCc1ccc(-n2cc(C(=O)NCCN3CCOCC3)c(-c3ccccc3)n2)cc1
IC50 [1]: > 10000 nM
inhibition [2]: 20%

Continued, in another order:

IC50 [1]: 323 nM
inhibition [2]: 79.5%
SMILES: Cc1ccc(NC(=O)c2cn(-c3ccc(C)cc3)nc2-c2ccccc2)cc1

IC50 [1]: 335 nM
inhibition [2]: 75.4%
SMILES: O=C(NCCN1CCOCC1)c1cn(-c2ccccc2)nc1-c1cccs1

IC50 [1]: 73 nM
inhibition [2]: 94.2%
SMILES: Cc1ccc(-n2cc(C(=O)N3CCN(CCN4CCCC4)CC3)c(-c3ccccc3)n2)cc1

IC50 [1]: 851 nM
inhibition [2]: 76.5%
SMILES: Cc1ccc(-c2nn(-c3ccc(C)cc3)cc2C(=O)N2CCN(CCN3CCCC3)CC2)cc1

IC50 [1]: 10.5 nM
IC50 [3]: 23800 nM
IC50 [5]: 30300 nM
SMILES: CC(C)c1c(-c2ccccc2)[nH]c2c(C#N)cnn2c1=O
Activity [4]: Active
Activity [6]: Active
inhibition at 100 µM [7]: < 10%

IC50 [1]: 108 nM
inhibition [2]: 93%
SMILES: COc1ccc(-n2cc(C(=O)NCCN3CCOCC3)c(-c3ccccc3)n2)cc1

IC50 [1]: 237 nM
inhibition [2]: 81.3%
SMILES: O=C(NCCN1CCOCC1)c1cn(-c2ccccc2)nc1-c1ccncc1

IC50 [1]: 572 nM
inhibition [2]: 72%
SMILES: O=C(NCCN1CCOCC1)c1cn(-c2ccccc2)nc1-c1ccc(Cl)cc1

IC50 [1]: 200 nM
inhibition [2]: 92.3%
SMILES: CC(C)(CNC(=O)c1cn(-c2ccccc2)nc1-c1ccccc1)N1CCN(c2ccccc2)CC1

IC50 [1]: 541 nM
inhibition [2]: 62%
SMILES: CC(C)(CNC(=O)c1cn(-c2ccc(Cl)cc2)nc1-c1ccccc1)N1CCOCC1

IC50 [1]: 232 nM
inhibition [2]: 86.6%
SMILES: O=C(c1cn(-c2ccccc2)nc1-c1ccccc1)N1CCN(CCN2CCCC2)CC1

IC50 [1]: 348 nM
inhibition [2]: 84.6%
SMILES: C#CCNC(=O)c1cn(-c2ccccc2)nc1-c1ccccc1

IC50 [1]: 191 nM
inhibition [2]: 82.4%
SMILES: Cc1ccc(-n2cc(C(=O)NCC(C)(C)N3CCOCC3)c(-c3ccccc3)n2)cc1

IC50 [1]: 310 nM
inhibition [2]: 76.4%
SMILES: O=C(NCCN1CCOCC1)c1cn(-c2ccccc2)nc1-c1ccccc1

IC50 [1]: 251 nM
inhibition [2]: 82.1%
SMILES: COC(=O)CCNC(=O)c1cn(-c2ccc(C)cc2)nc1-c1ccccc1

IC50 [1]: 238 nM
inhibition [2]: 82.3%
SMILES: COc1ccc(-c2nn(-c3ccccc3)cc2C(=O)NCCN2CCOCC2)cc1

IC50 [1]: 93.2 nM
inhibition [2]: 92.3%
SMILES: COc1ccccc1-n1cc(C(=O)NCC(C)(C)N2CCOCC2)c(-c2ccccc2)n1
